According to ChEMBL document CHEMBL1212777, “Novel VIM metallo-beta-lactamase variant from clinical isolates of Enterobacteriaceae from Algeria” (2010):
Values after ≈ are worked out from the molar mass of the structure shown.

Key:
Format in all cases: functional
Escherichia coli [1] = assay: Antimicrobial activity against Escherichia coli C600 2878 transconjugate expressing beta-lactamase VIM-19 by microdilution method in presence of 0.4 mM EDTA
Outline: (§1)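 Rifampin-resistant E. coli C600 recipient mated with the clinical strain. Transconjugants were selected on agar with rifampin 300 μg/ml plus cefotaxime 0.5 μg/ml. MICs by dilution on Mueller-Hinton agar, inoculum 10^4 CFU per spot, CA-SFM interpretation. Inhibitor at a fixed level: clavulanic acid 2 μg/ml or EDTA 0.4 mM.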

Providencia stuartii [2] = assay: Antimicrobial activity against Providencia stuartii 6858 strain expressing beta-lactamase VIM-19 by microdilution method
Outline: (§2)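 Clinical isolates from intensive care patients. MICs by dilution on Mueller-Hinton agar, inoculum 10^4 CFU per spot, read after growth and interpreted by CA-SFM guidelines. Where the line names an inhibitor, it was held at a fixed level: clavulanic acid 2 μg/ml, tazobactam 4 μg/ml, or EDTA 0.4 mM.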

Escherichia coli [3] = assay: Antimicrobial activity against Escherichia coli DH5alpha harbouring plasmid BK-VIM-19 expressing beta-lactamase VIM-19 by microdilution method
Outline: (§3)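 MIC by dilution on Mueller-Hinton agar, inoculum 10^4 CFU per spot, interpreted by CA-SFM guidelines. Inhibitor combinations where tested: clavulanic acid 2 μg/ml, tazobactam 4 μg/ml, EDTA 0.4 mM. Transconjugants came from rifampin-resistant E. coli C600 selected on rifampin 300 μg/ml plus cefotaxime 0.5 μg/ml. Transformants came from electroporation into E. coli DH5α selected on cefotaxime 0.5 μg/ml.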

Escherichia coli [4] = assay: Antimicrobial activity against Escherichia coli DH5alpha harbouring plasmid BK-VIM-19 expressing beta-lactamase VIM-19 by microdilution method in presence of 0.4 mM EDTA; outline: as §3
Escherichia coli [5] = assay: Antimicrobial activity against Escherichia coli 138 expressing beta-lactamase VIM-19 by microdilution method; outline: as §2
Klebsiella pneumoniae [6] = assay: Antimicrobial activity against Klebsiella pneumoniae 2878 strain expressing beta-lactamase VIM-19 […] in presence of 0.4 mM EDTA
Klebsiella pneumoniae [7] = assay: Antimicrobial activity against Klebsiella pneumoniae 6828 strain expressing beta-lactamase VIM-19 by microdilution method; outline: as §2
Escherichia coli [8] = assay: Antimicrobial activity against Escherichia coli harbouring plasmid BK-CMV expressing beta-lactamase VIM-19 by microdilution method; outline: as §3
Escherichia coli [9] = assay: Antimicrobial activity against Escherichia coli DH5alpha 2878 transformant expressing beta-lactamase VIM-19 by microdilution method in presence of 0.4 mM EDTA; outline: as §3
Escherichia coli [10] = assay: Antimicrobial activity against Escherichia coli DH5alpha 2878 transformant expressing beta-lactamase VIM-19 by microdilution method; outline: as §3
Providencia stuartii [11] = assay: Antimicrobial activity against Providencia stuartii 6858 strain expressing beta-lactamase VIM-19 by microdilution method in presence of 0.4 mM EDTA; outline: as §2
Escherichia coli [12] = assay: Antimicrobial activity against Escherichia coli 2603 strain expressing beta-lactamase VIM-19 by microdilution method in presence of 0.4 mM EDTA; outline: as §2
Escherichia coli [13] = assay: Antimicrobial activity against Escherichia coli 138 expressing beta-lactamase VIM-19 by microdilution method in presence of 0.4 mM EDTA; outline: as §3
Klebsiella pneumoniae [14] = assay: Antimicrobial activity against Klebsiella pneumoniae 2878 strain expressing beta-lactamase VIM-19 by microdilution method; outline: as §2
Escherichia coli [15] = assay: Antimicrobial activity against Escherichia coli C600 2878 transconjugate expressing beta-lactamase VIM-19 by microdilution method; outline: as §3
Escherichia coli [16] = assay: Antimicrobial activity against Escherichia coli 2603 strain expressing beta-lactamase VIM-19 by microdilution method; outline: as §2
Klebsiella pneumoniae [17] = assay: Antimicrobial activity against Klebsiella pneumoniae 6828 strain expressing beta-lactamase VIM-19 by microdilution method in presence of 0.4 mM EDTA; outline: as §2
Escherichia coli [18] = assay: Antimicrobial activity against Escherichia coli harbouring plasmidBK-CMV expressing beta-lactamase VIM-19 […] in presence of 0.4 mM EDTA
Escherichia coli [19] = assay: Antimicrobial activity against Escherichia coli harbouring plasmidBK-CMV expressing beta-lactamase VIM-19 […] in presence of 2 ug/ml clavulanic acid
Escherichia coli [20] = assay: Antimicrobial activity against Escherichia coli DH5alpha harbouring plasmid BK-VIM-19 expressing beta-lactamase VIM-19 by microdilution method in presence of 2 ug/ml clavulanic acid; outline: as §3
Klebsiella pneumoniae [21] = assay: Antimicrobial activity against Klebsiella pneumoniae 6828 strain expressing beta-lactamase VIM-19 by microdilution method in presence of 2 ug/ml clavulanic acid; outline: as §2
Providencia stuartii [22] = assay: Antimicrobial activity against Providencia stuartii 6858 strain expressing beta-lactamase VIM-19 by microdilution method in presence of 2 ug/ml clavulanic acid; outline: as §2
Escherichia coli [23] = assay: Antimicrobial activity against Escherichia coli 138 expressing beta-lactamase VIM-19 by microdilution method in presence of 2 ug/ml clavulanic acid; outline: as §2
Escherichia coli [24] = assay: Antimicrobial activity against Escherichia coli 2603 strain expressing beta-lactamase VIM-19 by microdilution method in presence of 2 ug/ml clavulanic acid; outline: as §2
Escherichia coli [25] = assay: Antimicrobial activity against Escherichia coli C600 2878 transconjugate expressing beta-lactamase VIM-19 by microdilution method in presence of 2 ug/ml clavulanic acid; outline: as §1
Klebsiella pneumoniae [26] = assay: Antimicrobial activity against Klebsiella pneumoniae 2878 strain expressing beta-lactamase VIM-19 by microdilution method in presence of 2 ug/ml clavulanic acid; outline: as §2
Escherichia coli [27] = assay: Antimicrobial activity against Escherichia coli DH5alpha 2878 transformant expressing beta-lactamase VIM-19 by microdilution method in presence of 2 ug/ml clavulanic acid; outline: as §3

Row | SMILES | MIC (Escherichia coli [1]) | MIC (Providencia stuartii [2]) | MIC (Escherichia coli [3]) | MIC (Escherichia coli [4]) | MIC (Escherichia coli [5]) | MIC (Klebsiella pneumoniae [6]) | MIC (Klebsiella pneumoniae [7]) | MIC (Escherichia coli [8]) | MIC (Escherichia coli [9]) | MIC (Escherichia coli [10]) | MIC (Providencia stuartii [11]) | MIC (Escherichia coli [12]) | MIC (Escherichia coli [13]) | MIC (Klebsiella pneumoniae [14]) | MIC (Escherichia coli [15]) | MIC (Escherichia coli [16]) | MIC (Klebsiella pneumoniae [17]) | MIC (Escherichia coli [18]) | also measured
1 | C[C@@H](O)[C@H]1C(=O)N2C(C(=O)O)=C(S[C@@H]3CN[C@H](C(=O)Nc4cccc(C(=O)O)c4)C3)[C@H](C)[C@H]12 | < 0.12 µg/mL | 32 µg/mL (≈ 67.3 µM) | 4 µg/mL (≈ 8.41 µM) | < 0.12 µg/mL | 32 µg/mL (≈ 67.3 µM) | 0.25 µg/mL | 16 µg/mL (≈ 33.6 µM) | < 0.12 µg/mL | < 0.12 µg/mL | 8 µg/mL (≈ 16.8 µM) | < 0.12 µg/mL | < 0.12 µg/mL | 0.25 µg/mL | 64 µg/mL (≈ 135 µM) | 1 µg/mL (≈ 2.1 µM) | 16 µg/mL (≈ 33.6 µM) | < 0.12 µg/mL | < 0.12 µg/mL | 
2 | CO/N=C(\C(=O)N[C@@H]1C(=O)N2C(C(=O)[O-])=C(C[N+]3(C)CCCC3)CS[C@H]12)c1csc(N)n1 |  | 2 µg/mL (≈ 4.16 µM) |  |  | 64 µg/mL (≈ 133 µM) |  | 4 µg/mL (≈ 8.32 µM) | < 0.12 µg/mL |  | 4 µg/mL (≈ 8.32 µM) |  |  |  | 64 µg/mL (≈ 133 µM) |  | 4 µg/mL (≈ 8.32 µM) |  |  | 
3 | CC1(C)S[C@@H]2[C@H](NC(=O)[C@H](N)c3ccc(O)cc3)C(=O)N2[C@H]1C(=O)O [AMOXICILLIN] |  | > 2050 µg/mL | > 2050 µg/mL |  | > 2050 µg/mL |  | > 2050 µg/mL | 4 µg/mL (≈ 10.9 µM) |  | > 2050 µg/mL |  |  |  | > 2050 µg/mL | > 2050 µg/mL | > 2050 µg/mL |  |  | MIC (Escherichia coli [19]): 4 µg/mL; MIC (Escherichia coli [20]): > 2050 µg/mL; MIC (Klebsiella pneumoniae [21]): > 2050 µg/mL; MIC (Providencia stuartii [22]): > 2050 µg/mL; MIC (Escherichia coli [23]): > 2050 µg/mL; MIC (Escherichia coli [24]): > 2050 µg/mL; MIC (Escherichia coli [25]): > 2050 µg/mL; MIC (Klebsiella pneumoniae [26]): > 2050 µg/mL; MIC (Escherichia coli [27]): > 2050 µg/mL
4 | C[C@H]1[C@H](NC(=O)/C(=N\OC(C)(C)C(=O)O)c2csc(N)n2)C(=O)N1S(=O)(=O)O [AZTREONAM] | 4 µg/mL | 2 µg/mL (≈ 4.59 µM) |  |  | 128 µg/mL (≈ 294 µM) | 16 µg/mL | 8 µg/mL (≈ 18.4 µM) |  | 16 µg/mL | 16 µg/mL (≈ 36.7 µM) |  | 64 µg/mL | 128 µg/mL | 16 µg/mL (≈ 36.7 µM) |  | 64 µg/mL (≈ 147 µM) | 8 µg/mL |  | 
5 | CO/N=C(\C(=O)N[C@@H]1C(=O)N2C(C(=O)O)=C(COC(C)=O)CS[C@H]12)c1csc(N)n1 [CEFOTAXIME] | 1 µg/mL | 128 µg/mL (≈ 281 µM) | 128 µg/mL (≈ 281 µM) | 0.06 µg/mL | 512 µg/mL (≈ 1120 µM) | 4 µg/mL | 128 µg/mL (≈ 281 µM) | 0.06 µg/mL (≈ 0.132 µM) | 1 µg/mL | 256 µg/mL (≈ 562 µM) | 2 µg/mL | 4 µg/mL | 32 µg/mL | 256 µg/mL (≈ 562 µM) | 64 µg/mL (≈ 141 µM) | 256 µg/mL (≈ 562 µM) | 4 µg/mL | 0.06 µg/mL | 
6 | CO[C@@]1(NC(=O)Cc2cccs2)C(=O)N2C(C(=O)O)=C(COC(N)=O)CS[C@@H]21 [CEFOXITIN] |  | 128 µg/mL (≈ 299 µM) | 128 µg/mL (≈ 299 µM) |  | 512 µg/mL (≈ 1200 µM) |  | 128 µg/mL (≈ 299 µM) | 4 µg/mL (≈ 9.36 µM) |  | 256 µg/mL (≈ 599 µM) |  |  |  | 512 µg/mL (≈ 1200 µM) | 128 µg/mL (≈ 299 µM) | 512 µg/mL (≈ 1200 µM) |  |  | 
